Results published in ChEMBL document CHEMBL4390654, “Microwave-assisted solid-phase synthesis of antisense acpP peptide nucleic acid-peptide conjugates active against colistin- and tigecycline-resistant E. coli and K. pneumoniae” (Eur J Med Chem, 2019).

Columns and labels:
Type in all cases: functional
Escherichia coli [1] = assay: Antibacterial activity against multi-drug resistant Escherichia coli NMI 3548/14 assessed as reduction in microbial growth incubated for 20 hrs
Method in brief: (§1)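 Broth microdilution MIC (modified Hancock protocol) in non-binding polystyrene plates. Inoculum ~2 × 10^5 CFU/mL in Mueller-Hinton broth with Mg²⁺ and Ca²⁺ at 4 mg/L each. Compounds dissolved in water, diluted in 0.01% acetic acid/0.2% BSA (final), added as 10× stocks. Covered plates incubated 20 h at 35 °C (± 2 °C) with 220 rpm circular shaking before MIC read.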

Escherichia coli [2] = assay: Antibacterial activity against multi-drug resistant Escherichia coli NMI 3898/15 assessed as reduction in microbial growth incubated for 20 hrs; details: NMI 3898/15, 20 h; method in brief: as §1
Klebsiella pneumoniae [3] = assay: Antibacterial activity against multi-drug resistant Klebsiella pneumoniae NMI 2697/14 assessed as reduction in microbial growth incubated for 20 hrs; method in brief: as §1
Klebsiella pneumoniae [4] = assay: Antibacterial activity against multi-drug resistant Klebsiella pneumoniae NMI 3081/09 assessed as reduction in microbial growth incubated for 20 hrs; method in brief: as §1

Compound	MIC (Escherichia coli [1]; NMI 3548/14, 20 h)	MIC (Escherichia coli [2])	MIC (Klebsiella pneumoniae [3]; NMI 2697/14, 20 h)	MIC (Klebsiella pneumoniae [4]; NMI 3081/09, 20 h)	MIC (Escherichia coli [1])	MIC (Klebsiella pneumoniae [3])	MIC (Klebsiella pneumoniae [4])
NCC[C@H](O)C(=O)N[C@@H]1C[C@H](N)[C@@H](O[C@H]2O[C@H](CN)[C@@H](O)[C@H](O)[C@H]2O)[C@H](O)[C@H]1O[C@H]1O[C@H](CO)[C@@H](O)[C@H](N)[C@H]1O [AMIKACIN]	8 µg/mL	2 µg/mL	32 µg/mL	16 µg/mL			
CC1(C)S[C@@H]2[C@H](NC(=O)[C@H](N)c3ccccc3)C(=O)N2[C@H]1C(=O)O [AMPICILLIN]	> 128 µg/mL	> 256 µg/mL	> 128 µg/mL	> 256 µg/mL			
CO/N=C(\C(=O)N[C@@H]1C(=O)N2C(C(=O)[O-])=C(C[N+]3(C)CCCC3)CS[C@H]12)c1csc(N)n1	2 µg/mL		16 µg/mL	> 256 µg/mL			
C[C@@H](O)[C@H]1C(=O)N2C(C(=O)O)=C(S[C@@H]3CN[C@H](C(=O)N(C)C)C3)[C@H](C)[C@H]12 [MEROPENEM]	0.5 µg/mL	0.125 µg/mL	1 µg/mL	> 32 µg/mL			
C[C@@H](O)[C@H]1C(=O)N2C(C(=O)O)=C(SCCNC=N)C[C@H]12 [IMIPENEM ANHYDROUS]	2 µg/mL	0.5 µg/mL	4 µg/mL	32 µg/mL			
CN(C)c1cc(NC(=O)CNC(C)(C)C)c(O)c2c1C[C@H]1C[C@H]3[C@H](N(C)C)C(O)=C(C(N)=O)C(=O)[C@@]3(O)C(O)=C1C2=O [TIGECYCLINE]	16 µg/mL	0.5 µg/mL	0.5 µg/mL	2 µg/mL			
GENTAMICIN					2 µg/mL	> 64 µg/mL	2 µg/mL
CO/N=C(\C(=O)N[C@@H]1C(=O)N2C(C(=O)O)=C(COC(C)=O)CS[C@H]12)c1csc(N)n1 [CEFOTAXIME]	16 µg/mL	16 µg/mL	> 32 µg/mL	> 32 µg/mL			
CC(C)(O/N=C(\C(=O)N[C@@H]1C(=O)N2C(C(=O)[O-])=C(C[n+]3ccccc3)CS[C@H]12)c1csc(N)n1)C(=O)O [CEFTAZIDIME]	2 µg/mL	64 µg/mL	> 32 µg/mL	64 µg/mL			
C[C@H]1[C@H](NC(=O)/C(=N\OC(C)(C)C(=O)O)c2csc(N)n2)C(=O)N1S(=O)(=O)O [AZTREONAM]	> 16 µg/mL	8 µg/mL	16 µg/mL	> 256 µg/mL			
O=C(O)c1cn(C2CC2)c2cc(N3CCNCC3)c(F)cc2c1=O [CIPROFLOXACIN]		> 32 µg/mL	2 µg/mL	> 32 µg/mL			
CCN1CCN(C(=O)N[C@@H](C(=O)N[C@@H]2C(=O)N3[C@@H]2SC(C)(C)[C@@H]3C(=O)O)c2ccccc2)C(=O)C1=O [PIPERACILLIN]	8 µg/mL	> 256 µg/mL	> 256 µg/mL	> 256 µg/mL			
CN(C)[C@@H]1C(O)=C(C(N)=O)C(=O)[C@@]2(O)C(O)=C3C(=O)c4c(O)cccc4[C@@](C)(O)[C@H]3C[C@@H]12 [TETRACYCLINE]	8 µg/mL	64 µg/mL	16 µg/mL	> 256 µg/mL			
